Columns and labels:
Format in all cases: functional
[1] = system: CAKI-1; assay: Growth inhibition of human CAKI-1 cells assessed as cell growth at 10^-8 M after 48 hrs by SRB assay; conditions: CAKI-1, 48 h, read-out: Activity
Procedure, shortened: (§1)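 Five-dose NCI panel protocol. Each dose (10^-4 to 10^-8 M, 10-fold steps) was given as 48 h continuous exposure, and protein was measured by SRB staining. Percentage growth at each level is [(Ti−Tz)/(C−Tz)]×100, where Tz is time-zero absorbance and C is untreated control.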

[2] = system: U-251; assay: Growth inhibition of human U251 cells assessed as cell growth at 10^-5 M after 48 hrs by SRB assay; conditions: U-251, 48 h, read-out: Activity
[3] = system: HCT-116; assay: Growth inhibition of human HCT116 cells assessed as cell growth at 10^-4 M after 48 hrs by SRB assay; conditions: HCT-116, 48 h, read-out: Activity
[4] = system: Malme-3M; assay: Growth inhibition of human MALME-3M cells assessed as cell growth at 10^-4 M after 48 hrs by SRB assay; conditions: read-out: Activity
[5] = system: HT-29; assay: Cytotoxicity against human HT-29 cells after 48 hrs by SRB assay; conditions: HT-29, 48 h
Procedure, shortened: (§2)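 NCI 60-cell-line panel of human tumour lines from nine cancer types. Continuous 48 h exposure at five 10-fold dilutions from 10^-4 to 10^-8 M, with 5-FU as positive control. SRB protein stain read spectrophotometrically at time zero, untreated control and each concentration. GI50, TGI and LC50 were derived from the [(Ti−Tz)/(C−Tz)]×100 growth relations, and out-of-range values are given as > or < the tested limits.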

[6] = system: M14; assay: Growth inhibition of human M14 cells assessed as cell growth at 10^-6 M after 48 hrs by SRB assay; conditions: M14, 48 h, read-out: Activity
[7] = Cytotoxicity against human EKVX cells after 48 hrs by SRB assay; procedure, shortened: as §2
[8] = system: SF-268; assay: Growth inhibition of human SF268 cells assessed as cell growth at 10^-5 M after 48 hrs by SRB assay; conditions: SF-268, 48 h, read-out: Activity
[9] = system: CCRF-CEM; assay: Growth inhibition of human CCRF-CEM cells assessed as cell growth at 10^-6 M after 48 hrs by SRB assay; conditions: read-out: Activity; procedure, shortened: as §1
[10] = Growth inhibition of human EKVX cells assessed as cell growth at 10^-6 M after 48 hrs by SRB assay; conditions: read-out: Activity
[11] = system: M14; assay: Cytotoxicity against human M14 cells after 48 hrs by SRB assay; conditions: M14, 48 h; procedure, shortened: as §2
[12] = system: A498; assay: Growth inhibition of human A498 cells assessed as cell growth at 10^-7 M after 48 hrs by SRB assay; conditions: A498, 48 h, read-out: Activity; procedure, shortened: as §1
[13] = system: MCF7; assay: Growth inhibition of human MCF7 cells assessed as cell growth at 10^-8 M after 48 hrs by SRB assay; conditions: MCF7, 48 h, read-out: Activity
[14] = system: HOP-62; assay: Growth inhibition of human HOP62 cells assessed as cell growth at 10^-7 M after 48 hrs by SRB assay; conditions: HOP-62, 48 h, read-out: Activity
[15] = system: SK-OV-3; assay: Cytotoxicity against human SKOV3 cells after 48 hrs by SRB assay; conditions: SK-OV-3, 48 h; procedure, shortened: as §2
[16] = system: NCI-H460; assay: Cytotoxicity against human NCI-H460 cells after 48 hrs by SRB assay; conditions: NCI-H460, 48 h; procedure, shortened: as §2
[17] = system: SK-MEL-5; assay: Cytotoxicity against human SK-MEL-5 cells after 48 hrs by SRB assay; conditions: SK-MEL-5, 48 h; procedure, shortened: as §2
[18] = system: K562; assay: Growth inhibition of human K562 cells assessed as cell growth at 10^-6 M after 48 hrs by SRB assay; conditions: K562, 48 h, read-out: Activity
[19] = system: KM12; assay: Cytotoxicity against human KM12 cells after 48 hrs by SRB assay; conditions: KM12, 48 h; procedure, shortened: as §2
[20] = Growth inhibition of human RXF393 cells assessed as cell growth at 10^-5 M after 48 hrs by SRB assay; conditions: RXF 393, 48 h, read-out: Activity
[21] = system: NCI-H322M; assay: Growth inhibition of human NCI-H322M cells assessed as cell growth at 10^-8 M after 48 hrs by SRB assay; conditions: read-out: Activity
[22] = system: COLO 205; assay: Growth inhibition of human COLO205 cells assessed as cell growth at 10^-8 M after 48 hrs by SRB assay; conditions: COLO 205, 48 h, read-out: Activity; procedure, shortened: as §1
[23] = system: CCRF-CEM; assay: Cytotoxicity against human CCRF-CEM cells after 48 hrs by SRB assay; procedure, shortened: as §2
[24] = system: SN12C; assay: Growth inhibition of human SN12C cells assessed as cell growth at 10^-8 M after 48 hrs by SRB assay; conditions: read-out: Activity
[25] = system: U-251; assay: Growth inhibition of human U251 cells assessed as cell growth at 10^-6 M after 48 hrs by SRB assay; conditions: U-251, 48 h, read-out: Activity
[26] = Growth inhibition of human OVCAR3 cells assessed as cell growth at 10^-8 M after 48 hrs by SRB assay; conditions: OVCAR-3, 48 h, read-out: Activity
[27] = system: SK-MEL-5; assay: Growth inhibition of human SK-MEL-5 cells assessed as cell growth at 10^-4 M after 48 hrs by SRB assay; conditions: SK-MEL-5, 48 h, read-out: Activity
[28] = system: DU-145; assay: Growth inhibition of human DU145 cells assessed as cell growth at 10^-5 M after 48 hrs by SRB assay; conditions: DU-145, 48 h, read-out: Activity; procedure, shortened: as §1
[29] = read-out: LC50 (the source's name)
[30] = read-out: pLC50 (the source's name) (converted)

## Cc1ccc(-c2nc3ccc(Cl)cc3c(=O)n2/N=C/c2ccccc2)cc1
[1]
  growth at 0.01 µM: 89%
[2]
  growth at 10 µM: 32%
[3]
  growth at 100 µM: 21%
[4]
  growth at 100 µM: 42%
[5]; read-out: GI50
  GI50: 60.2 µM
[5]; read-out: LC50
  LC50: > 100 µM
[5]; read-out: TGI
  TGI: > 100 µM
[5]; read-out: pGI50 (converted)
  GI50: 60.3 µM
[5]; read-out: pLC50 (converted)
  LC50: > 100 µM
[5]; read-out: pTGI
  TGI: > 100 µM
[6]
  growth at 1 µM: 97%
[7]; read-out: GI50
  GI50: 4.15 µM
[7]; [29]
  CC50: > 100 µM
[7]; read-out: TGI
  TGI: > 100 µM
[7]; read-out: pGI50 (converted)
  GI50: 4.17 µM
[7]; [30]
  CC50: > 100 µM
[7]; read-out: pTGI
  TGI: > 100 µM
[8]
  growth at 10 µM: 50%
[9]
  growth at 1 µM: 88%
[10]
  growth at 1 µM: 76%
[11]; read-out: GI50
  GI50: 56.2 µM
[11]; [29]
  CC50: > 100 µM
[11]; read-out: TGI
  TGI: > 100 µM
[11]; read-out: pGI50 (converted)
  GI50: 56.2 µM
[11]; [30]
  CC50: > 100 µM
[11]; read-out: pTGI
  TGI: > 100 µM
[12]
  growth at 0.1 µM: 85%
[13]
  growth at 0.01 µM: 93%
[14]
  growth at 0.1 µM: 89%
[15]; read-out: GI50
  GI50: 2.89 µM
[15]; [29]
  CC50: > 100 µM
[15]; read-out: TGI
  TGI: 9.9 µM
[15]; read-out: pGI50 (converted)
  GI50: 2.88 µM
[15]; [30]
  CC50: > 100 µM
[15]; read-out: pTGI (converted)
  TGI: 10 µM
[16]; read-out: GI50
  GI50: 3.68 µM
[16]; [29]
  CC50: > 100 µM
[16]; read-out: TGI
  TGI: > 100 µM
[16]; read-out: pGI50 (converted)
  GI50: 3.72 µM
[16]; [30]
  CC50: > 100 µM
[16]; read-out: pTGI
  TGI: > 100 µM
[17]; read-out: GI50
  GI50: 20 µM
[17]; [29]
  CC50: > 100 µM
[17]; read-out: TGI
  TGI: > 100 µM
[17]; read-out: pGI50 (converted)
  GI50: 20 µM
[17]; [30]
  CC50: > 100 µM
[17]; read-out: pTGI
  TGI: > 100 µM
[18]
  growth at 1 µM: 92%
[19]; read-out: GI50
  GI50: > 100 µM
[19]; [29]
  CC50: > 100 µM
[19]; read-out: TGI
  TGI: > 100 µM
[19]; read-out: pGI50 (converted)
  GI50: > 100 µM
[19]; [30]
  CC50: > 100 µM
[19]; read-out: pTGI
  TGI: > 100 µM
[20]
  growth at 10 µM: 41%
[21]
  growth at 0.01 µM: 87%
[22]
  growth at 0.01 µM: 103%
[23]; read-out: GI50
  GI50: > 100 µM
[23]; [29]
  CC50: > 100 µM
[23]; read-out: TGI
  TGI: > 100 µM
[23]; read-out: pGI50 (converted)
  GI50: > 100 µM
[23]; [30]
  CC50: > 100 µM
[23]; read-out: pTGI
  TGI: > 100 µM
[24]
  growth at 0.01 µM: 104%
[25]
  growth at 1 µM: 93%
[26]
  growth at 0.01 µM: 100%
[27]
  growth at 100 µM: 34%
[28]
  growth at 10 µM: 55%

Source: ChEMBL document CHEMBL3259728, “Design, synthesis and biological evaluation of some novel substituted quinazolines as antitumor agents” (2014)
